Test results published in EPA's CvTdb concentration-time database.

What was measured:
Rat [1] = test: concentration in liver after dosing; settings: 6 h; dosed: Perfluorohexane-1-sulphonic acid – potassium salt; 16 mg/kg; oral; Female; F344
Rat [2] = test: concentration in liver after dosing; settings: 24 h; dosed: Perfluorohexane-1-sulphonic acid – potassium salt; 16 mg/kg; oral; Female; Harlan Sprague Dawley
Rat [3] = test: concentration in liver after dosing; settings: 192 h; dosed: Perfluorohexane-1-sulphonic acid – potassium salt; 16 mg/kg; oral; Female; F344
Rat [4] = test: concentration in kidney after dosing; settings: 6 h; dosed: Perfluorohexane-1-sulphonic acid – potassium salt; 16 mg/kg; oral; Female; F344
Rat [5] = test: concentration in plasma after dosing; settings: 20 h; dosed: Pyridine; 25 mg/kg; oral; Male; F344
Rat [6] = test: concentration in plasma after dosing; settings: 2 h; dosed: Pyridine; 10 mg/kg; iv; Male; F344
Rat [7] = test: concentration in plasma after dosing; settings: dosed: Pyridine, 5 mg/kg, oral, Male, F344
Rat [8] = test: concentration in plasma after dosing; settings: 2 min; dosed: Pyridine; 10 mg/kg; oral; Male; F344
Rat [9] = test: concentration in plasma after dosing; settings: 50 min; dosed: Pyridine; 10 mg/kg; iv; Male; F344
Rat [10] = test: concentration in plasma after dosing; settings: dosed: Pyridine, 5 mg/kg, iv, Male, F344
Rat [11] = test: concentration in plasma after dosing; settings: dosed: 2,4-Dichlorophenoxyacetic acid, 7.0 mg/kg, oral, Male, Sprague-Dawley
human = test: amount in urine after dosing (mg cumulative excretion); settings: dosed: trichloroethylene, inhalation, duration: 8 hr
How it was run: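 Points were largely digitised from plot screenshots with WebPlotDigitizer or otherwise copied from tables, and they remain in the units each source reported. They come from published in vivo toxicokinetic studies and two structured collections. Sampling and analytical methods follow each source and were often not reported.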

Rat [12] = test: concentration in plasma after dosing; settings: dosed: Methyleugenol, 37 mg/kg, iv, Male, F344
Rat [13] = test: concentration in plasma after dosing; settings: dosed: Methyleugenol, 37 mg/kg, oral, Female, F344/N
Rat [14] = test: concentration in plasma after dosing; settings: dosed: 2-Hydroxy-4-methoxybenzophenone, 500 mg/kg, oral, Female, F344
Mouse [15] = test: concentration in plasma after dosing; settings: 10 min; dosed: 2-Hydroxy-4-methoxybenzophenone; 250 mg/kg; oral; Female; B6C3F1
Mouse [16] = test: concentration in plasma after dosing; settings: 10 min; dosed: 2-Hydroxy-4-methoxybenzophenone; 50 mg/kg; iv; Male; B6C3F1
Mouse [17] = test: concentration in plasma after dosing; settings: 2 h; dosed: 2-Hydroxy-4-methoxybenzophenone; 250 mg/kg; oral; Male; B6C3F1
Mouse [18] = test: concentration in plasma after dosing; settings: 2 h; dosed: 2-Hydroxy-4-methoxybenzophenone; 50 mg/kg; iv; Female; B6C3F1
Rat [19] = test: concentration in plasma after dosing; settings: dosed: 2-Hydroxy-4-methoxybenzophenone, 100 mg/kg, oral, Female, F344
Mouse [20] = test: concentration in plasma after dosing; settings: 0.25 h; dosed: 2-Hydroxy-4-methoxybenzophenone; 250 mg/kg; oral; Male; B6C3F1
Rat [21] = test: concentration in brain after dosing; settings: 10 min; dosed: alpha-Thujone; 25 mg/kg; oral; Male; Harlan Sprague Dawley
Rat [22] = test: concentration in brain after dosing; settings: 1.5 h; dosed: alpha-Thujone; 25 mg/kg; oral; Male; Harlan Sprague Dawley
Rat [23] = test: concentration in plasma after dosing; settings: 5 min; dosed: alpha-Thujone; 50 mg/kg; oral; Female; Harlan Sprague Dawley
Rat [24] = test: concentration in plasma after dosing; settings: 10 min; dosed: alpha-Thujone; 25 mg/kg; oral; Male; Harlan Sprague Dawley
Rat [25] = test: concentration in plasma after dosing; settings: 0.25 h; dosed: Primidone; 30 mg/kg; oral; Female; F344
Rat [26] = test: concentration in plasma after dosing; settings: 9 h; dosed: Primidone; 130 mg/kg; oral; Female; F344

O=S(=O)([O-])C(F)(F)C(F)(F)C(F)(F)C(F)(F)C(F)(F)C(F)(F)F.[K+] [Perfluorohexane-1-sulphonic acid – potassium salt]
Settings	concentration in kidney [ng/g]	concentration in liver [ng/g]
Rat [1]	–	80400
Rat [2]	–	29500
Rat [3]	–	40300
Rat [4]	39300	–

c1ccncc1 [Pyridine]
Settings	concentration in plasma [ng/mL]
Rat [5]	4760
Rat [6]	320
Rat [8]	453
Rat [9]	2310

concentration in plasma [ng/mL]
Settings	0.5 h	1 h	8 h
Rat [7]	–	3160	1170
Rat [10]	2590	–	881

O=C(O)COc1ccc(Cl)cc1Cl [2,4-Dichlorophenoxyacetic acid]
Rat [11]
Settings	concentration in plasma [ng/mL]
0.25 h	8070
0.5 h	14500
2 h	4090
2.5 min	7170
3 h	3180
4 h	3720
5 h	4480
6 h	1890
10 min	14700

OCC(Cl)(Cl)Cl [trichloroethanol]
human
Settings	amount in urine
7.932 h, 97 ppm	111
7.949 h, 54 ppm	76.3
8.43 h, 97 ppm	104
8.618 h, 54 ppm	55.6
9.257 h, 97 ppm	96.4
23.71 h, 54 ppm	175
23.74 h, 97 ppm	288
24.11 h, 54 ppm	191
24.33 h, 97 ppm	255
24.69 h, 97 ppm	352
47.97 h, 97 ppm	393
47.99 h, 97 ppm	364
48.13 h, 97 ppm	417
49.69 h, 54 ppm	258
49.75 h, 54 ppm	291
71.65 h, 54 ppm	301
71.89 h, 54 ppm	323
72.02 h, 97 ppm	395
72.49 h, 97 ppm	431
72.5 h, 97 ppm	422
95.28 h, 54 ppm	314
95.43 h, 54 ppm	328
95.87 h, 97 ppm	444
95.88 h, 97 ppm	429
96.05 h, 97 ppm	408
119.38 h, 54 ppm	345
119.39 h, 54 ppm	327
119.52 h, 97 ppm	409
119.58 h, 97 ppm	452
119.67 h, 97 ppm	430
142.52 h, 54 ppm	348
142.61 h, 54 ppm	331
143.45 h, 97 ppm	458
143.64 h, 97 ppm	412
143.71 h, 97 ppm	433
166.64 h, 54 ppm	352
167.26 h, 97 ppm	433
167.33 h, 97 ppm	463
167.44 h, 97 ppm	411
191.64 h, 97 ppm	414
191.88 h, 97 ppm	432
192.11 h, 97 ppm	466

C=CCc1ccc(OC)c(OC)c1 [Methyleugenol]
concentration in plasma [ng/mL]
Settings	0.25 h	1.5 h	4 h	5 min
Rat [12]	8180	878	–	–
Rat [13]	–	–	9.95	173

O=C(c1ccccc1)c1ccc(O)cc1O [2,4-Dihydroxybenzophenone]
concentration in plasma [ng/mL]
Settings	0.5 h	5 h	10 h	10 min
Rat [14]	–	–	150	258
Rat [19]	195	85.4	–	–

Settings	concentration in plasma [ng/mL]
Mouse [15]	2990
Mouse [16]	3890
Mouse [17]	266
Mouse [18]	46.1
Mouse [20]	1130

CC(C)[C@]12CC(=O)[C@H](C)[C@H]1C2 [alpha-Thujone]
Settings	concentration in brain [ng/g]	concentration in plasma [ng/mL]
Rat [21]	3920	–
Rat [22]	388	–
Rat [23]	–	201
Rat [24]	–	408

CCC1(c2ccccc2)C(=O)NCNC1=O [Primidone]
Settings	concentration in plasma [ng/mL]
Rat [25]	17700
Rat [26]	52500
